35 compounds from ChEMBL document CHEMBL1148766, “Design, synthesis, and evaluation of orally active benzimidazoles and benzoxazoles as vascular endothelial growth factor-2 receptor tyrosine kinase inhibitors” (J Med Chem, 2007) can be followed below.

Data set [1] has as its target T1, Vascular endothelial growth factor receptor 2 (Homo sapiens, UniProt P35968). In words: Inhibition of KDR phosphorylation. It is filed as functional.
The nature of data set [2]: Half life in Sprague-Dawley rat at 1 mg/kg, iv or 10 mg/kg po. It is filed as ADME, organism-based. The settings on record: in vivo. The essentials:
(§1)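 Male Sprague-Dawley rats were dosed either into the femoral vein at 1 mg/kg in DMSO (n = 3) or by oral gavage at 10 mg/kg as an Ora-Plus suspension, pH 2.0-2.2 with methanesulfonic acid (n = 2). Serial jugular-vein blood was taken into heparinized tubes over 12-24 h. Parameters were derived by noncompartmental analysis.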

Data set [3] is described as follows: Clearance in Sprague-Dawley rat at 1 mg/kg, iv. It is filed as ADME, organism-based. Also on record: dose 1 mg/kg, route intravenous. The settings on record: in vivo. The essentials: (§2)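 Male Sprague-Dawley rats, n = 3, given 1 mg/kg as a DMSO solution into the femoral vein. Serial jugular-vein blood samples were taken into heparinized tubes over 12-24 h. Parameters were derived by noncompartmental analysis.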

Data set [4] in a line: Volume of distribution at steady state in Sprague-Dawley rat at 1 mg/kg, iv. It counts as ADME, organism-based. The settings on record: in vivo, read-out: Vdss. More on the design: dose 1 mg/kg, route intravenous. The essentials: as §2
The nature of data set [5]: Oral bioavailability in Sprague-Dawley rat at 10 mg/kg, po. It is filed as ADME, organism-based. Conditions: in vivo. The essentials:
as §1

Data set [6] addresses T1, Vascular endothelial growth factor receptor 2. In words: Selectivity for VEGF-stimulated HUVEC cell proliferation over FGF-induced HUVEC cell proliferation. It counts as functional, cell-based. The essentials: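 HUVECs seeded at 3000/well in DMEM with 10% FBS, 22 h, then preincubated 2 h with compound serial dilutions. Stimulated with 50 ng/mL VEGF or 20 ng/mL bFGF for 72 h at 37 °C, 5% CO₂. Cells washed, frozen, then quantified with CyQuant dye. IC50s from four-parameter logistic fit; ratio of FGF over VEGF IC50.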

Data set [7] in a line: Oral bioavailability in Sprague-Dawley rat at 3 mg/kg, po. It counts as ADME, organism-based. Conditions: in vivo. The essentials:
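Male Sprague-Dawley rats given 3 mg/kg by oral gavage as an Ora-Plus suspension adjusted to pH 2.0-2.2 with methanesulfonic acid. Serial jugular-vein blood was taken into heparinized tubes over 12-24 h. Noncompartmental analysis.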

T1 sequence (P35968 whole entry): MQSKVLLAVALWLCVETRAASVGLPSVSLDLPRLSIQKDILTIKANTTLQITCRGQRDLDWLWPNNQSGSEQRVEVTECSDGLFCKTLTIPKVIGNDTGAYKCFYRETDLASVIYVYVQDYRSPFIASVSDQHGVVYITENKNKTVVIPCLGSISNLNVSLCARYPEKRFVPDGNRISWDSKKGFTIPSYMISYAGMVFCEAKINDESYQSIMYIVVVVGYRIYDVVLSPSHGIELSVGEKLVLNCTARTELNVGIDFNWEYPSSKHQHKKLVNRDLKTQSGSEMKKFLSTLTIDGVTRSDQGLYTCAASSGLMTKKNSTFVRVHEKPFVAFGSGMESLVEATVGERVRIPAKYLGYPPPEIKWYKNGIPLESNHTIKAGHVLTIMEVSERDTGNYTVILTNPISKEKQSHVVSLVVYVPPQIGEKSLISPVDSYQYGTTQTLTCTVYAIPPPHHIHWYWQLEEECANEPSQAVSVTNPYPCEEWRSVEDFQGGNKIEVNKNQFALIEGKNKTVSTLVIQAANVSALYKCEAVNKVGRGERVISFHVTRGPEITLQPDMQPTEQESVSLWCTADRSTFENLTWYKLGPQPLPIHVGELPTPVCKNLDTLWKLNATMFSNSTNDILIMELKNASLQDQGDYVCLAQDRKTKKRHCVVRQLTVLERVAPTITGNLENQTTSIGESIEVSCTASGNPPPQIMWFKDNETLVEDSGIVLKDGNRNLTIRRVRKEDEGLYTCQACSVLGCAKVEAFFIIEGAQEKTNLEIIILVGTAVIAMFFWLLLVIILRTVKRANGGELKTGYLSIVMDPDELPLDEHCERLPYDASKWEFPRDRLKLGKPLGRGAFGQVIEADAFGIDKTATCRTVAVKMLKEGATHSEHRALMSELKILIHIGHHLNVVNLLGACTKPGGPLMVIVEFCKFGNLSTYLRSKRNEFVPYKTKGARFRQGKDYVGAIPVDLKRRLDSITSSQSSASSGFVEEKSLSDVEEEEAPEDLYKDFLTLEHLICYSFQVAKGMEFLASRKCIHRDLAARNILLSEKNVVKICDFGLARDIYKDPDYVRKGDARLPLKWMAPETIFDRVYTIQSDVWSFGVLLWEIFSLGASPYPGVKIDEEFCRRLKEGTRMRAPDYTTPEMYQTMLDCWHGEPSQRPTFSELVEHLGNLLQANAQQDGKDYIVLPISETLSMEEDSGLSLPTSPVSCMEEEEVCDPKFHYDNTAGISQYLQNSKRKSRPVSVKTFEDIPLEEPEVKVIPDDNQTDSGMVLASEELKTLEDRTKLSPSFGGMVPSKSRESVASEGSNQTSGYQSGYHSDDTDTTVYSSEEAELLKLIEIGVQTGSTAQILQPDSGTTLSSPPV

With `CN1CCC[C@@H]1COc1cc(Nc2nc3cc(Oc4ccnc5ccccc45)ccc3[nH]2)ccc1C(F)(F)F`, the Ki in data set [1] worked out at 1 nM. Further, in data set [2], the half-life is 288 min. Also, the clearance in data set [3] was 16.7 mL/min/kg. Besides, the Vd in data set [4] was 5.8 L/kg. The compound also showed a bioavailability in data set [5] of 24%.
In the case of `COc1cc2ncnc(Oc3ccc4oc(Nc5ccc(Cl)c(OC[C@@H]6CCCN6C)c5)nc4c3)c2cc1OC`, the inhibitory constant (Ki) in data set [1] was found to be 0.5 nM. This compound showed a half-life in data set [2] of 368 min. This compound gave a clearance in data set [3] of 14.8 mL/min/kg. Besides, the Ratio IC50 in data set [6] turned out to be 10. Further, the Vd in data set [4] was found to be 6.88 L/kg. In data set [5], this compound showed a bioavailability of 60%.
In turn, `CNC(=O)c1cc(Oc2ccc3oc(Nc4ccc(Cl)c(CN5CCN(C)CC5)c4)nc3c2)ccn1` registered a Ki in data set [1] of 4 nM.
On the same count and under the same terms, the value for `CNC(=O)c1cc(Oc2ccc3oc(Nc4ccc(Cl)cc4)nc3c2)ccn1` was 12 nM; that for `CNC(=O)c1cc(Oc2ccc3[nH]c(Nc4cc(OCCN5CCCC5)cc(C(F)(F)F)c4)nc3c2)ccn1` was 287 nM.
Same read-out and setting: with `CNC(=O)c1cc(Oc2ccc3[nH]c(Nc4ccc(C(F)(F)C(F)(F)F)c(OC[C@H]5CCCN5C)c4)nc3c2)ccn1` the figure was 9 nM.
In data set [1], `COc1cc2nccc(Oc3ccc4oc(Nc5ccc(Cl)c(CN6CCN(C)CC6)c5)nc4c3)c2cc1OC` returned a Ki of 0.5 nM. In data set [2], the half-life is 332 min. Further, the clearance in data set [3] was 27.2 mL/min/kg. In addition, the Ratio IC50 in data set [6] was 10. In data set [4], the Vd was determined as 12.1 L/kg. The bioavailability in data set [5] was found to be 67%.
`CNc1nccc(Oc2ccc3[nH]c(Nc4ccc(Cl)c(CN5CCN(C)CC5)c4)nc3c2)n1` yielded a Ki in data set [1] of 40 nM.
The same measure, in the same setting: the value for `CNC(=O)c1cc(Oc2ccc3c(c2)nc(Nc2ccc(Cl)c(CN4CCN(C)CC4)c2)n3C)ccn1` was 10 nM.
Still for that read-out and setting: with `CNC(=O)c1cc(Oc2ccc3oc(Nc4ccc(Cl)c(OCCN(C)C)c4)nc3c2)ccn1` the figure was 4 nM; with `COc1cc2nccc(Oc3ccc4oc(Nc5ccc(Cl)c(OC[C@@H]6CCCN6C)c5)nc4c3)c2cc1OC`, 0.5 nM.
The same measure, in the same setting: with `CN1CCN(Cc2cc(Nc3nc4cc(Oc5ccnc6ccccc56)ccc4[nH]3)ccc2Cl)CC1` the figure was 2 nM; with `CNC(=O)c1cc(Oc2ccc3oc(Nc4ccc(Cl)c(CN5CCOCC5)c4)nc3c2)ccn1`, 4 nM.
`CN1CCN(Cc2cc(Nc3nc4cc(Oc5ccnc6[nH]ccc56)ccc4o3)ccc2Cl)CC1`: the Ki in data set [1] is 2 nM.
The same measure, in the same setting: the value for `CNC(=O)c1cc(Oc2ccc3oc(Nc4ccc(Cl)c(OCC5CCNCC5)c4)nc3c2)ccn1` was 3 nM.
The same measure, in the same setting: the value for `CNC(=O)c1cc(Oc2ccc3[nH]c(Nc4ccc(C(F)(F)F)c(OCCN(C)C)c4)nc3c2)ccn1` was 3 nM; that for `CNC(=O)c1cc(Oc2cc(Cl)c3oc(Nc4ccc(Cl)c(CN5CCN(C)CC5)c4)nc3c2)ccn1` was 10 nM.
The same measure, in the same setting: the value for `CSc1nccc(Oc2ccc3[nH]c(Nc4ccc(Cl)c(CN5CCN(C)CC5)c4)nc3c2)n1` was 128 nM; that for `CNc1nccc(Oc2ccc3oc(Nc4ccc(Cl)c(CN5CCN(C)CC5)c4)nc3c2)n1` was 25 nM; that for `CN1CCN(Cc2cc(Nc3nc4cc(Oc5ccnc6ccccc56)ccc4o3)ccc2Cl)CC1` was 3.6 nM.
In data set [1], `CNC(=O)c1cc(Oc2ccc3[nH]c(Nc4ccc(C(F)(F)F)c(OC[C@H]5CCCN5C)c4)nc3c2)ccn1` returned a Ki of 2 nM.
The compound `COc1cc2ncnc(Oc3ccc4[nH]c(Nc5ccc(Cl)cc5)nc4c3)c2cc1OC` returned a Ki in data set [1] of 8 nM.
`CN1CCCC1COc1cc(Nc2nc3cc(Oc4ccnc5[nH]ccc45)ccc3o2)ccc1Cl` (single isomer, unassigned) had a Ki in data set [1] of 1.6 nM. The compound further gave a half-life in data set [2] of 172 min. Moreover, the clearance in data set [3] is 20.7 mL/min/kg. The Vd in data set [4] was 5.02 L/kg. This compound returned a bioavailability in data set [5] of 17%.
Consider `CN1CCN(Cc2cc(Nc3nc4ccc(Oc5ccnc6[nH]ccc56)cc4[nH]3)ccc2Cl)CC1`, for which affinity in data set [1] was put at a Ki of 3 nM. This lies in the single-digit nanomolar range.
Consider `CN1CCC[C@H]1COc1cc(Nc2nc3cc(Oc4ccnc(C(N)=O)c4)ccc3o2)ccc1Cl`, for which the affinity in data set [1] corresponds to a Ki of 3 nM.
Same read-out and setting: the value for `CNC(=O)c1cc(Oc2ccc3[nH]c(Nc4ccc(Cl)c(CN5CCN(C)CC5)c4)nc3c2)ccn1` was 3.9 nM.
Still for that read-out and setting: the value for `FC(F)(F)c1cc(Nc2nc3ccc(Oc4ccnc5[nH]ccc45)cc3[nH]2)ccc1Cl` was 48 nM.
The same measure, in the same setting: the value for `CNc1cc(Oc2ccc3oc(Nc4ccc(Cl)c(CN5CCN(C)CC5)c4)nc3c2)ncn1` was 20 nM.
As to `CCN(CC)CCOc1cc(Nc2nc3cc(Oc4ccnc(C(=O)NC)c4)ccc3o2)ccc1Cl`, the inhibition constant (Ki) in data set [1] turned out to be 5 nM.
Still for that read-out and setting: the value for `CNC(=O)c1cc(Oc2cc(F)c3oc(Nc4ccc(Cl)c(OC[C@@H]5CCCN5C)c4)nc3c2)ccn1` was 3 nM; that for `CN1CCN(Cc2cc(Nc3nc4cc(Oc5ccnc6ccccc56)cc(Cl)c4o3)ccc2Cl)CC1` was 2 nM.
Same read-out and setting: with `COc1cc2nccc(Oc3ccc4[nH]c(Nc5ccc(Cl)c(CN6CCN(C)CC6)c5)nc4c3)c2cc1OC` the figure was 0.2 nM.
`CNC(=O)c1cc(Oc2ccc3oc(Nc4ccc(Cl)c(OC[C@@H]5CCCN5C)c4)nc3c2)ccn1` registered a bioavailability in data set [7] of 40%. Further, in data set [2], the half-life was 108 min. The compound also had a clearance in data set [3] of 56.7 mL/min/kg. Further, the Vd in data set [4] turned out to be 8.4 L/kg.
In data set [1], `CN1CCN(Cc2cc(Nc3nc4ccc(Oc5ncnc6[nH]ccc56)cc4[nH]3)ccc2Cl)CC1` yielded a Ki of 17 nM. This lies in the double-digit nanomolar range.
The compound `FC(F)(F)c1cc(Nc2nc3cc(Oc4ccncc4)ccc3[nH]2)ccc1Cl` registered a Ki in data set [1] of 160 nM.

As a reminder, the Ki is the equilibrium dissociation constant of an inhibitor or competing ligand from its target. Read a high Ki as weaker binding. The term half-life denotes how long it takes for the measured level to halve. One may read the clearance as the volume of plasma or blood freed of the substance per unit of time. Usually bioavailability stands for the share of a dose that reaches the circulation, judged against a reference dose that is usually intravenous. Lower therefore signals little systemic uptake.
